# Assay results: ChEMBL document CHEMBL5712920, “The histone methyltransferase inhibitor A-366 enhances hemoglobin expression in erythroleukemia cells upon co-exposure with chemical inducers in culture” (J Biol Res (Thessalon), 2021)
# Activity calls are given as the source filed them. The rule behind the calls is not given here.
# Tests used:
# FLC clone 745 [1] = assay: Induction of cell cycle arrest in HMBA-stimulated mouse FLC clone 745 cells assessed as accumulation cells at G2/M phase at 10^-6 M after 48 hrs by PI staining based flow cytometric analysis (reference value: 6.67%); assay type: functional; details: dose 1 10^-6M, at 1 µM
# Outline: (§1)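 MEL cells plated at 5 × 10^5 per well and synchronized by serum deprivation for 24 h. Cells then incubated with compound at 10−6 M, alone or with HMBA 5 × 10−3 M, for 24, 48 and 72 h. Fixed in 70% ethanol overnight at 4 °C, stained with propidium iodide, and DNA content measured by flow cytometry to assign subG1, G1, S, G2/M and >4N fractions.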
# FLC clone 745 [2] = assay: Induction of cell cycle arrest in HMBA-stimulated mouse FLC clone 745 cells assessed as accumulation cells at subG1 phase at 10^-6 M after 24 hrs by PI staining based flow cytometric analysis (reference value: 41.78%); assay type: functional; details: dose 1 10^-6M, at 1 µM; outline: as §1
# [3] = Cytotoxicity against HMBA-stiumulated mouse FLC clone 745 cells assessed as cell viability measured after 48 hrs by Neubauer chamber based microscopic analysis (reference value: 50.563%); assay type: toxicity; details: HMBA-stimulated FLC clone 745 cells, read-out: Activity
# FLC clone 745 [4] = assay: Induction of cell cycle arrest in HMBA-stimulated mouse FLC clone 745 cells assessed as accumulation cells at S phase at 10^-6 M after 48 hrs by PI staining based flow cytometric analysis (reference value: 31.43%); assay type: functional; details: dose 1 10^-6M, at 1 µM; outline: as §1
# [5] = Cytotoxicity against mouse FLC clone 745 cells assessed as reduction in cell viability measured after 48 hrs by Neubauer chamber based microscopic analysis; assay type: toxicity
# FLC clone 745 [6] = assay: Induction of cell cycle arrest in HMBA-stimulated mouse FLC clone 745 cells assessed as accumulation cells at S phase at 10^-6 M after 24 hrs by PI staining based flow cytometric analysis (reference value: 21.59%); assay type: functional; details: dose 1 10^-6M, at 1 µM; outline: as §1
# FLC clone 745 [7] = assay: Induction of cell cycle arrest in mouse FLC clone 745 cells assessed as accumulation cells at G2/M phase at 10^-6 M after 24 hrs by PI staining based flow cytometric analysis (reference value: 14.35%); assay type: functional; details: dose 1 10^-6M, at 1 µM; outline: as §1
# FLC clone 745 [8] = assay: Induction of cell cycle arrest in mouse FLC clone 745 cells assessed as accumulation cells at G1/G0 phase at 10^-6 M after 48 hrs by PI staining based flow cytometric analysis (reference value: 25.43%); assay type: functional; details: dose 1 10^-6M, at 1 µM; outline: as §1
# FLC clone 745 [9] = assay: Induction of cell cycle arrest in HMBA-stimulated mouse FLC clone 745 cells assessed as accumulation cells at > 4N phase at 10^-6 M after 48 hrs by PI staining based flow cytometric analysis (reference value: 2.83%); assay type: functional; details: dose 1 10^-6M, at 1 µM; outline: as §1
# FLC clone 745 [10] = assay: Induction of cell cycle arrest in HMBA-stimulated mouse FLC clone 745 cells assessed as accumulation cells at G2/M phase at 10^-6 M after 72 hrs by PI staining based flow cytometric analysis (reference value: 9.86%); assay type: functional; details: dose 1 10^-6M, at 1 µM; outline: as §1
# FLC clone 745 [11] = assay: Induction of cell cycle arrest in HMBA-stimulated mouse FLC clone 745 cells assessed as accumulation cells at G1/G0 phase at 10^-6 M after 72 hrs by PI staining based flow cytometric analysis (reference value: 7.19%); assay type: functional; details: dose 1 10^-6M, at 1 µM; outline: as §1
# K562 [12] = assay: Induction of apoptosis in human K562 cells assessed as effect on caspase-3 mRNA expression level at 1 to 10 uM cells after 48 hrs by qPCR analysis; assay type: toxicity, cell-based; details: k562, 48 h, dose 1-10 µM
# Outline: (§2)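 K562 cells at 10^5 cells/ml grown without compound (control) or with 10−6 M or 10−5 M compound for 48 h. Total RNA isolated, then checked by gel electrophoresis and spectrophotometry. Transcripts quantified by qPCR.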
# FLC clone 745 [13] = assay: Induction of cell cycle arrest in mouse FLC clone 745 cells assessed as accumulation cells at S phase at 10^-6 M after 48 hrs by PI staining based flow cytometric analysis (reference value: 29.53%); assay type: functional; details: dose 1 10^-6M, at 1 µM; outline: as §1
# K562 [14] = assay: Induction of apoptosis in human K562 cells assessed as effect on caspase-9 mRNA expression level at 1 to 10 uM cells after 48 hrs by qPCR analysis; assay type: toxicity, cell-based; details: k562, 48 h, dose 1-10 µM; outline: as §2
# FLC clone 745 [15] = assay: Induction of cell cycle arrest in mouse FLC clone 745 cells assessed as accumulation cells at S phase at 10^-6 M after 24 hrs by PI staining based flow cytometric analysis (reference value: 28.46%); assay type: functional; details: dose 1 10^-6M, at 1 µM; outline: as §1
# FLC clone 745 [16] = assay: Induction of cell cycle arrest in HMBA-stimulated mouse FLC clone 745 cells assessed as accumulation cells at S phase at 10^-6 M after 72 hrs by PI staining based flow cytometric analysis (reference value: 19.52%); assay type: functional; details: dose 1 10^-6M, at 1 µM; outline: as §1
# FLC clone 745 [17] = assay: Induction of cell cycle arrest in HMBA-stimulated mouse FLC clone 745 cells assessed as accumulation cells at subG1 phase at 10^-6 M after 72 hrs by PI staining based flow cytometric analysis (reference value: 58.77%); assay type: functional; details: dose 1 10^-6M, at 1 µM; outline: as §1
# K562 [18] = assay: Induction of apoptosis in human K562 cells assessed as effect on caspase-8 mRNA expression level at 1 to 10 uM cells after 48 hrs by qPCR analysis; assay type: toxicity, cell-based; details: k562, 48 h, dose 1-10 µM; outline: as §2
# K562 [19] = assay: Induction of apoptosis in human K562 cells assessed as effect on Bax mRNA expression level at 1 to 10 uM cells after 48 hrs by qPCR analysis; assay type: toxicity, cell-based; details: k562, 48 h, dose 1-10 µM; outline: as §2
# FLC clone 745 [20] = assay: Induction of cell cycle arrest in mouse FLC clone 745 cells assessed as accumulation cells at G1/G0 phase at 10^-6 M after 72 hrs by PI staining based flow cytometric analysis (reference value: 26.4%); assay type: functional; details: dose 1 10^-6M, at 1 µM; outline: as §1
# K562 [21] = assay: Induction of apoptosis in human K562 cells assessed as effect on Bcl-2 mRNA expression level at 1 to 10 uM cells after 48 hrs by qPCR analysis; assay type: toxicity, cell-based; details: k562, 48 h, dose 1-10 µM; outline: as §2
# FLC clone 745 [22] = assay: Induction of cell cycle arrest in HMBA-stimulated mouse FLC clone 745 cells assessed as accumulation cells at > 4N phase at 10^-6 M after 24 hrs by PI staining based flow cytometric analysis (reference value: 9.83%); assay type: functional; details: dose 1 10^-6M, at 1 µM; outline: as §1
# [23] = Inhibition of G9a/GLP in HMBA-stiumulated mouse FLC clone 745 cells assessed as increase in erythroid differentiation at IC50 concentration measured after 72 hrs by benzidine-H2O2 based assay (reference value: 69.6%); details: condition erythroleukemia
# FLC clone 745 [24] = assay: Induction of cell cycle arrest in mouse FLC clone 745 cells assessed as accumulation cells at > 4N phase at 10^-6 M after 24 hrs by PI staining based flow cytometric analysis (reference value: 13.47%); assay type: functional; details: dose 1 10^-6M, at 1 µM; outline: as §1
# FLC clone 745 [25] = assay: Induction of cell cycle arrest in mouse FLC clone 745 cells assessed as accumulation cells at S phase at 10^-6 M after 72 hrs by PI staining based flow cytometric analysis (reference value: 24.02%); assay type: functional; details: dose 1 10^-6M, at 1 µM; outline: as §1
# FLC clone 745 [26] = assay: Inhibition of G9a/GLP in HMBA-stiumulated mouse FLC clone 745 cells assessed as increase in HBB protein expression at 10^-6 M after 48 hrs by Western blot analsysis; assay type: cell-based; details: dose 1.0 10^-6M
# Outline: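 MEL cells treated for 48 h with HMBA 5 × 10−3 M plus compound at 10−6 M. About 10^6 cells lysed in Tris/NaCl/2% SDS, sonicated, and protein quantified by BCA. 20 µg run on a 12% SDS-PAGE gel and transferred to PVDF. Membrane probed overnight at 4 °C with anti-hemoglobin β/γ/δ/ε, with β-tubulin as loading control, then HRP secondary for 1 h at room temperature.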
smiles,measurement,setting,value
COc1cc2c(cc1OCCCN1CCCC1)N=C(N)C21CCC1,Activity,FLC clone 745 [1],5.67%
same,Activity,FLC clone 745 [2],55.4%
same,viability at 48 h,[3],42.8%
same,Activity,FLC clone 745 [4],28.62%
same,IC50 at 48 h,[5],> 100 µM
same,Activity,FLC clone 745 [6],1.26%
same,Activity,FLC clone 745 [7],9.04%
same,Activity,FLC clone 745 [8],21%
same,Activity,FLC clone 745 [9],3.08%
same,Activity,FLC clone 745 [10],6.21%
same,Activity,FLC clone 745 [11],8.17%
same,Activity,K562 [12],Non-Toxic
same,Activity,FLC clone 745 [13],29.12%
same,Activity,K562 [14],Non-Toxic
same,Activity,FLC clone 745 [15],23.91%
same,Activity,FLC clone 745 [16],19.84%
same,Activity,FLC clone 745 [17],62.86%
same,Activity,K562 [18],Non-Toxic
same,Activity,K562 [19],Non-Toxic
same,Activity,FLC clone 745 [20],14.22%
same,Activity,K562 [21],Non-Toxic
same,Activity,FLC clone 745 [22],9.28%
same,inhibition (INH),[23],76.6%
same,Activity,FLC clone 745 [24],9.49%
same,Activity,FLC clone 745 [25],23.1%
same,inhibition,FLC clone 745 [26],Active
